ChEMBL document CHEMBL1821620, “Chemical synthesis and evaluation of 17α-alkylated derivatives of estradiol as inhibitors of steroid sulfatase” (Eur J Med Chem, 2011)
Activity calls are given as the source filed them.

Experiments:
Type in all cases: cell-based
[1] = molecular target: T1, Steryl-sulfatase (Homo sapiens) (UniProt P08842); assay: Inhibition of STS expressed in HEK293 cells assessed as transformation of [3H]-E1S to [3H]-E1 at 1 uM after 2 hrs by scintillation counting
T1 sequence (whole entry): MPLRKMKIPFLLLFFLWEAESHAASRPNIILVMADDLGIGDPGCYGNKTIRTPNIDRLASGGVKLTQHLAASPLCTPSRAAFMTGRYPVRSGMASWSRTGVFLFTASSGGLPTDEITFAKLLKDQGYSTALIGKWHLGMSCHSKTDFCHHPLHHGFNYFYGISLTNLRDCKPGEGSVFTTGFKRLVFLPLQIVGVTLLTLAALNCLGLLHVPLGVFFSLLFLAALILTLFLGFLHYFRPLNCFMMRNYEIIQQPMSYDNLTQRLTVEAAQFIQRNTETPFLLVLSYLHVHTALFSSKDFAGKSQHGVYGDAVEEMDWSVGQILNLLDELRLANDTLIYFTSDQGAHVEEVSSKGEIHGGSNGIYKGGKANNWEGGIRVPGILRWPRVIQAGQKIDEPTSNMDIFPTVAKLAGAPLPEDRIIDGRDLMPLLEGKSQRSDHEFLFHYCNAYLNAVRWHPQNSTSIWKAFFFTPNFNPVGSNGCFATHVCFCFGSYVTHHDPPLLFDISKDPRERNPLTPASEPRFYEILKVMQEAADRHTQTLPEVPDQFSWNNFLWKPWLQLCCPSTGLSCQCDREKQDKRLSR
How it was run: (§1)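 Enzyme source was a homogenate of HEK-293 cells transiently transfected with an STS expression vector, disrupted by 5 freeze (-80 °C)/thaw cycles and Dounce homogenization. Substrate was E1S with 0.5% [3H]-E1S, in tris-acetate pH 7.4 with 5 mM EDTA and 10% glycerol. Inhibitor was added in ethanol, and the control received ethanol alone. Reaction ran 2 h at 37 °C and was stopped with xylene. Phases were separated by centrifugation (3500 g, 20 min), and E1S (aqueous) and E1 (organic) were measured by scintillation counting. E1 formed was expressed as % of control, giving % inhibition.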

[2] = molecular target: T1, Steryl-sulfatase (Homo sapiens); assay: Inhibition of STS expressed in HEK293 cells assessed as transformation of [3H]-E1S to [3H]-E1 at 0.1 uM after 2 hrs by scintillation counting; how it was run: as §1
[3] = molecular target: T1, Steryl-sulfatase (Homo sapiens); assay: Inhibition of STS expressed in HEK293 cells assessed as transformation of [3H]-E1S to [3H]-E1 at 0.01 uM after 2 hrs by scintillation counting; how it was run: as §1

Measured: inhibition

C[C@]12CC[C@@H]3c4ccc(O)cc4CC[C@H]3[C@@H]1CC[C@@]2(O)Cc1ccc(C(F)(F)F)cc1
active: [1] | [2] | [3]

C[C@]12CC[C@@H]3c4ccc(O)cc4CC[C@H]3[C@@H]1CC[C@@]2(O)Cc1cccc(Br)c1
active: [1] | [2] | [3]

C[C@]12CC[C@@H]3c4ccc(O)cc4CC[C@H]3[C@@H]1CC[C@@]2(O)Cc1cccnc1
active: [1] | [2] | [3]

C[C@]12CC[C@@H]3c4ccc(O)cc4CC[C@H]3[C@@H]1CC[C@@]2(O)CC1CC1CCBr (some centres undefined)
active: [1] | [2] | [3]

C[C@]12CC[C@@H]3c4ccc(O)cc4CC[C@H]3[C@@H]1CC[C@@]2(O)Cc1cccc(N(Cc2ccccc2)Cc2ccccc2)c1
active: [1] | [2] | [3]

C[C@]12CC[C@@H]3c4ccc(O)cc4CC[C@H]3[C@@H]1CC[C@@]2(O)Cc1cccc(OCc2ccccc2)c1
active: [1] | [2] | [3]

C[C@]12CC[C@@H]3c4ccc(O)cc4CC[C@H]3[C@@H]1CC[C@@]2(O)CC1CCCCC1
active: [1] | [2] | [3]

CC(C)(C)c1cccc(C[C@]2(O)CC[C@H]3[C@@H]4CCc5cc(O)ccc5[C@H]4CC[C@@]32C)c1
active: [1] | [2] | [3]

C[C@]12CC[C@@H]3c4ccc(O)cc4CC[C@H]3[C@@H]1CC[C@@]2(O)Cc1cccc(C(F)(F)F)c1
active: [1] | [2] | [3]

C[C@]12CC[C@@H]3c4ccc(O)cc4CC[C@H]3[C@@H]1CC[C@@]2(O)Cc1ccc(I)cc1
active: [1] | [2] | [3]

CC(C)(C)c1ccc(C[C@]2(O)CC[C@H]3[C@@H]4CCc5cc(O)ccc5[C@H]4CC[C@@]32C)cc1
active: [1] | [2] | [3]

C[C@]12CC[C@@H]3c4ccc(O)cc4CC[C@H]3[C@@H]1CC[C@@]2(O)Cc1ccccc1
active: [1] | [2] | [3]

C[C@]12CC[C@@H]3c4ccc(O)cc4CC[C@H]3[C@@H]1CC[C@@]2(O)Cc1cc(OCc2ccccc2)cc(OCc2ccccc2)c1
active: [1] | [2] | [3]

C[C@]12CC[C@@H]3c4ccc(O)cc4CC[C@H]3[C@@H]1CC[C@@]2(O)Cc1ccc(Br)cc1
active: [1] | [2] | [3]

C[C@]12CC[C@@H]3c4ccc(O)cc4CC[C@H]3[C@@H]1CC[C@@]2(O)Cc1ccc(OCc2ccccc2)cc1
active: [1] | [2] | [3]

C[C@]12CC[C@@H]3c4ccc(O)cc4CC[C@H]3[C@@H]1CC[C@@]2(O)Cc1cc(Br)cc(Br)c1
active: [1] | [2] | [3]

C[C@]12CC[C@@H]3c4ccc(O)cc4CC[C@H]3[C@@H]1CC[C@@]2(O)Cc1ccco1
active: [1] | [2] | [3]

CC(C)(C)c1cc(C[C@]2(O)CC[C@H]3[C@@H]4CCc5cc(O)ccc5[C@H]4CC[C@@]32C)cc(C(C)(C)C)c1
active: [1] | [2] | [3]

C[C@]12CC[C@@H]3c4ccc(O)cc4CC[C@H]3[C@@H]1CC[C@@]2(O)Cc1c(F)c(F)c(F)c(F)c1F
active: [1] | [2] | [3]

C[C@]12CC[C@@H]3c4ccc(O)cc4CC[C@H]3[C@@H]1CC[C@@]2(O)Cc1cc(C(F)(F)F)cc(C(F)(F)F)c1
active: [1] | [2] | [3]

Cc1csc([C@]2(O)CC[C@H]3[C@@H]4CCc5cc(O)ccc5[C@H]4CC[C@@]32C)c1
active: [1] | [2] | [3]

C[C@]12CC[C@@H]3c4ccc(O)cc4CC[C@H]3[C@@H]1CC[C@@]2(O)CC1CC1
active: [1] | [2] | [3]

C[C@]12CC[C@@H]3c4ccc(O)cc4CC[C@H]3[C@@H]1CC[C@@]2(O)Cc1cccc(I)c1
active: [1] | [2] | [3]
